Sampled rows, rich in hits. Any-hit rate of the full collection: about 2.7%.
CSN deneddyl inh: inhibitors of human CSN-mediated cullin deneddylation | AID 651999 | Q92905 | 360,000 tested, 0.38% active | inhibition, % at 12.5 µM | Purified CSN, SCF-Nedd8-OG deneddylation, fluorescence polarization;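 active means pattern-corrected inhibition above about 35%, with an unprinted fluorescence ratio check between 0.5 and 1.5, limit read from the data, passing the limit was not always enough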;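 further: 0% = enzyme with substrate and 100% = substrate without enzyme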
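assay system = purified human Csn5 enzyme expressed in HEK293T cells | amount = 0.24 nM enzyme | buffer or medium = Tris/NaCl/DTT buffer, pH 7.5 | reagent = 10 nM SCFSkp2-Nedd8OG | compound = one concentration, 12.5 µM, 0.25% DMSO | times = 90 min reaction at room temperature | signal = FP | read-out basis = % inhibition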
PP1 counter: blocks human PP1-alpha phosphatase, a PP5 counter-screen; P62136; purified PP1alpha, OMFP fluorescence; inhibition, % at 6.7 µM; 320,000 tested, 0.9% active; AID 2235;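 active means inhibition above the mean inhibition of all tested compounds plus 3 SD, computed separately for each screening campaign, cut at about 15% in these data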
Target sequence (P62136 whole entry, looked up): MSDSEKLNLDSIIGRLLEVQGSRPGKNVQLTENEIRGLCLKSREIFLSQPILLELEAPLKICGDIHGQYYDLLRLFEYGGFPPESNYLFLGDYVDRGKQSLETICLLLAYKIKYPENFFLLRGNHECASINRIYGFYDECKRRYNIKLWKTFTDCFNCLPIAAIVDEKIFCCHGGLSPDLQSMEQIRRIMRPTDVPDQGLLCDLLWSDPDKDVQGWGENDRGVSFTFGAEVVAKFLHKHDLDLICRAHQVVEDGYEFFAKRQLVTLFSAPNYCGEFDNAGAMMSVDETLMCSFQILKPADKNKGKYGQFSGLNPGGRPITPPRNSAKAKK
Rpn11 block: Rpn11 (human) deubiquitinase inhibition; human 26S proteasome, Ub4-pepOG fluorescence polarization; 20S core pre-blocked with epoxomicin; inhibition, % at 20 µM; 360,000 tested, 0.59% active;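 active means inhibition at 20 µM, scaled to each plate's controls, above about 33%, limit read from the data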
Target sequence (O00487 whole entry, looked up): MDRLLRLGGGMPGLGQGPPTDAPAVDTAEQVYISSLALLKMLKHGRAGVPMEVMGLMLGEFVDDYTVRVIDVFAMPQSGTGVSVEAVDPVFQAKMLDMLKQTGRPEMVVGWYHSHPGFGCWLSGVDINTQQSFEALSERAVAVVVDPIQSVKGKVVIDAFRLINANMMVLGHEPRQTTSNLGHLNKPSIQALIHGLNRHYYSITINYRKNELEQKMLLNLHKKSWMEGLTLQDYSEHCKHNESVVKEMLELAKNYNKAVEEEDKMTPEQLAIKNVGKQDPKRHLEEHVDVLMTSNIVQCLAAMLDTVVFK
HNF4A DNA FP: change in binding of human HNF4 alpha to DNA; activity change, % at 10 µM; 360,000 tested, 0.3% active; HNF4a-FITC DNA binding, fluorescence polarization, 1 h; P41235; in the data active means activity change above about 30%, passing the limit was not always enough
TPT1 inh: C. albicans TPT1 enzyme inhibition; recombinant caTPT1, FP RNA substrate dephosphorylation; inhibition, % at 5 µM; 300,000 tested, 0.81% active;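 active means inhibition above the mean of all tested compounds plus 3 SD, set per screening campaign, cut at about 24% in these data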;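 further: plate controls were DMSO alone for no effect and ferristatin control at 100 nM for full effect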
NadD block: blocks S. aureus nicotinate mononucleotide adenylyltransferase | purified NadD enzyme, colorimetric absorbance read-out | inhibition, % at 20 µM | 360,000 tested, 0.78% active; in the data active means inhibition above about 26%
NadD conf: NadD (S. aureus) inhibition, single concentration confirmation; inhibition, % at 20 µM; purified S. aureus NadD, colorimetric enzyme assay; shares compounds with NadD block; 2,000 tested, 13% active; in the data active means inhibition mostly above about 42%, no sharp cut-off; inactive means mostly below about 42%
Active calls of the source: *; x = not tested or not shown.

SMILES | CSN deneddyl inh | PP1 counter | Rpn11 block | HNF4A DNA FP | TPT1 inh | NadD block | NadD conf
Cc1ccc(NC(=O)c2ncn(CCCN(CCCn3cnc(C(=O)Nc4ccc(C)c(C)c4)n3)Cc3ccc4[nH]ccc4c3)n2)cc1C | 6 | x | 16 | 2 | x | 39* | 32
O=C(N/N=C/c1ccc(Cl)c([N+](=O)[O-])c1)c1cc(-c2ccc3c4c(cccc24)CC3)n[nH]1 | 6 | 2 | 7 | -4 | 1 | 51* | 1
Cc1cccc(C)c1NC(=O)COC(=O)c1c2c(nc3ccccc13)/C(=C\c1ccc3c(c1)OCO3)CCC2 | -70 | -3 | -218 | -89 | -64 | 48* | 6
Cc1c(C(=O)NNC(=O)c2ccccc2O)oc2ccc(Br)cc12 | 3 | 8 | 9 | 9 | 5 | 30* | 56*
CCCOc1ccc(N2C(=O)CC(SC(=N)N3N=C(c4ccccc4)CC3c3ccccc3)C2=O)cc1 (centres undefined) | -2 | -4 | 5 | -1 | 1 | 43* | 3
COC(=O)c1cc(S(=O)(=O)NCc2cc(OC)c(OC)c(OC)c2)cn1C | 4 | 2 | -9 | 6 | 2 | 1 | x
O=C(CSc1nnc(-c2ccc3c(c2)OCO3)o1)Nc1ncc(C(F)(F)F)cc1Cl | 4 | -3 | 16 | 7 | 6 | 34* | 5
COc1ccccc1NS(=O)(=O)c1cccc(C(=O)N/N=C/c2cn(-c3ccccc3)nc2-c2ccccc2)c1 | -7 | 4 | -10 | 1 | -2 | 33* | 25
CC1=CC(C)C(=O)N(CCN2CCOCC2)C(C)=C1 (centres undefined) | 5 | x | -7 | -5 | x | -3 | x
O=C(c1ccc(Cl)cc1)N1CCC(C(=O)N2CCCc3ccccc32)CC1 | 0 | 3 | -1 | -1 | 2 | 1 | x
CCNc1ccc(C(=O)OCC(=O)Nc2cc(C)on2)cc1[N+](=O)[O-] | -6 | 0 | 6 | 2 | x | -3 | x
O=C1c2c(-c3ccc(Br)cc3)noc2CCN1Cc1cn(-c2ccc(Cl)cc2)nn1 | -3 | x | x | -5 | x | x | x
Cc1cccn2c(=O)c(C=O)c(NCc3ccccc3)nc12 | 1 | -5 | -19 | 3 | 0 | -6 | x
CCC(=O)Nc1c(C#N)c2nc3ccccc3nc2n1-c1ccccc1C | -1 | 1 | 9 | 1 | 2 | -1 | x
Cc1cc(NC(c2cccnc2)c2ccc3cccnc3c2O)no1 (centres undefined) | -6 | -1 | 9 | -2 | -1 | 5 | x
O=C(COc1ccccc1[N+](=O)[O-])Nc1ccc2c(c1)CCC2 | -2 | -1 | 1 | 0 | x | -4 | x
Cc1ccc(-c2nn(-c3ccccc3)cc2/C=N/n2c(-c3ccncc3)n[nH]c2=S)cc1 | 3 | -6 | 2 | -9 | -4 | 39* | 3
COc1ccc2oc(C(=O)OC/C(O)=C(\C#N)c3nc4ccccc4[nH]3)c(C)c2c1 | 10 | -2 | 33 | 16 | 11 | 20 | x
CCN1CCS/C1=C\C=C\C1=[N+](CC)CCS1 | 4 | x | 13 | 13 | x | 8 | x
O=C(N/N=C/c1c(O)ccc2ccccc12)C(=O)N1CCCC1 | 4 | x | 13 | 7 | x | -2 | x
O=C(c1ccc2nc[nH]c2c1)N1CCN(c2ncc(C(F)(F)F)cc2Cl)CC1 | 5 | 0 | -4 | 1 | -1 | -3 | x
O=C(NCCN1CCOCC1)c1cccc2c1C(=O)c1ccc(N3CCCC3)cc1S2(=O)=O | 35 | x | x | 68 | x | 5 | x
CC1(C)CC(=O)c2c(nc(SCC(=O)Nc3nsc(-c4ccccc4)n3)c(C#N)c2-c2ccccc2)C1 | 0 | 16* | -4 | 1 | 0 | 39* | -2
O=C(N/N=C/c1ccccc1O)NC12CC3CC(CC(C3)C1)C2 | 6 | 2 | -6 | 1 | 1 | 3 | x
COc1ccc(-n2nc3c(N4CCC(C(=O)NCCc5ccco5)CC4)nnc(C)c3c2C)cc1 | 11 | 4 | 12 | 0 | 3 | 3 | x
SMILES | CSN deneddyl inh | PP1 counter | Rpn11 block | HNF4A DNA FP | TPT1 inh | NadD block | NadD conf
COc1ccccc1C=NN=C(NN=Cc1ccccc1OC)NN=Cc1ccccc1OC | 2 | x | 8 | 2 | x | 35* | 24
NC(Cc1ccc(C(F)(F)F)cc1)c1csc(NC(=O)Nc2ccccc2Oc2ccccc2)n1 (centres undefined) | 3 | x | 8 | -5 | x | 34* | 9
COc1ccccc1N(C(=O)c1ccco1)C(C(=O)NC1CCCC1)c1ccc(N2CCOCC2)cc1 (centres undefined) | 1 | -6 | -3 | -1 | 2 | 0 | x
COc1ccc(S(=O)(=O)N2CCN(Cc3ccc4c(c3)OCO4)CC2)cc1F | -2 | -1 | -2 | -2 | 0 | 0 | x
Cc1cccc(-c2nnn3c2nc(NCCc2ccc(S(N)(=O)=O)cc2)c2ccccc23)c1 | 23 | -2 | 11 | -11 | 1 | 34* | 11
Nc1[nH]c(C(=O)c2ccccc2)c(-c2ccccc2Br)c1C(=O)NCCc1c[nH]c2ccccc12 | 3 | x | x | 2 | x | 43* | 28
NNC(=O)c1ccc(CN2C(=O)c3cccc4cccc2c34)cc1 | -12 | 9 | -2 | 3 | 4 | 17 | x
CC(C)C[C@H]1CNC(=S)N1C[C@H]1CCCN1C[C@H](Cc1ccccc1)N1C[C@H](Cc2ccc(O)cc2)N(CC2CCCCCC2)C1=S | 9 | x | 8 | 3 | x | 42* | -12
O=C(COC(=O)c1ccc(NS(=O)(=O)c2cccs2)cc1)NCc1ccco1 | 35 | 13 | 6 | -49 | 1 | 30* | 32
Cc1cc(F)ccc1S(=O)(=O)Nc1ccccc1C(=O)Nc1ccccc1-c1nc2ccccc2[nH]1 | -3 | -2 | 4 | 0 | 1 | 33* | 0
COc1ccc(N2CCN(CC(=O)Nc3ccccc3C(=O)NCc3ccccc3)CC2)cc1 | 1 | 2 | 2 | -2 | x | -2 | x
CCCn1c(=O)c(C(=O)OCC)c(O)c2cc(Br)ccc21 | 6 | 4 | -4 | -6 | 0 | 2 | x
Cc1ccc(S(=O)(=O)Nc2ccccc2C(=O)Nc2nc(-c3ccc(F)cc3)cs2)cc1 | 0 | 17* | 13 | 1 | -3 | 32* | 48*
CCn1c(SCC(=O)Nc2oc(-c3ccccc3)c(-c3ccccc3)c2C#N)nnc1-c1ccncc1 | -2 | 2 | 12 | -2 | 4 | 17 | x
Cc1ccc(-c2cc(C(=O)Nc3ccc(S(=O)(=O)Nc4nccs4)cc3)c3ccccc3n2)c(C)c1 | 5 | 9 | 12 | 3 | -2 | 63* | 53*
COc1cccc(C(=O)COC(=O)COc2c(C)cc(C)cc2C)c1 | -5 | 3 | -2 | 2 | x | -8 | x
N#CC/C(N)=N/Nc1nc2ccccc2nc1Cc1ccccc1 | 8 | 5 | 22 | 9 | 8 | 34* | 12
COc1cccc(/C=C2/Sc3ccc(C(=O)NCCN4CCCCCC4)cc3NC2=O)c1 | 6 | 10 | -5 | 6 | 1 | 42* | -2

From PubChem BioAssay
